Data from ChEMBL document CHEMBL4304827, “Design, synthesis and evaluation of structurally diverse chrysin-chromene-spirooxindole hybrids as anticancer agents” (Bioorg Med Chem, 2019).
Activity calls are given as the source filed them. The calls are words filed in the database; no cut-off is given here.

Assays:
K562 = assay: Antiproliferative activity against human K562 cells assessed as reduction in cell proliferation incubated for 48 hrs by MTT assay; format: functional, cell-based; settings: K562, 48 h
Procedure, shortened: (§1)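 Log-phase cells were plated at 5 × 10^3/well in RPMI-1640 with 10% FBS and cultured 24 h. Compounds were added at graded concentrations (DMSO <0.1%) for 48 h. MTT (5 mg/mL) was added for about 4 h, formazan was dissolved in DMSO and A490 was read. IC50 was calculated from ≥3 independent experiments and reported as mean ± SD. Chrysin served as positive control.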

NCI-H1299 = assay: Antiproliferative activity against human H1299 cells assessed as reduction in cell proliferation incubated for 48 hrs by MTT assay; format: functional, cell-based; settings: NCI-H1299, 48 h; procedure, shortened: as §1
MRC5 = assay: Cytotoxicity against human MRC5 cells assessed as reduction in cell proliferation incubated for 48 hrs by MTT assay; format: cell-based; settings: MRC5, 48 h; procedure, shortened: as §1
A549 [1] = assay: Induction of apoptosis in human A549 cells assessed as chromatin shrinkage and apoptotic body formation at higher concentrations incubated for 24 hrs by AO-EB staining based fluorescence microscopy; format: functional, cell-based
Procedure, shortened: (§2)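 A549 cells were plated at 3 × 10^5/well and cultured 12 h, then exposed to various concentrations for 24 h. Morphology was observed by microscopy. AO-EB stain (1 mg/mL each, in PBS) was applied for 10 min at room temperature in the dark. Harvested cells were stained with PI for 15 min at room temperature in the dark, then washed. Both stains were examined by fluorescence microscopy.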

A549 [2] = assay: Induction of apoptosis in human A549 cells assessed as increase in caspase 3 activity incubated for 24 hrs by colorimetry; format: functional, cell-based
Procedure, shortened: (§3)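 A549 cells were plated at 3 × 10^5/well and cultured 12 h, then treated with various concentrations for 24 h. Cells were lysed on ice for 60 min. Lysate containing 200 μg protein was incubated with caspase-3, -8 or -9 colorimetric substrate at 37 °C for 4 h in the dark, and A405 was read. Activation = (treated − blank)/(control − blank). Mean ± SD, ≥3 experiments.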

A549 [3] = assay: Induction of apoptosis in human A549 cells assessed as compromised cell membrane boundaries at 5 to 20 uM incubated for 24 hrs by PI staining based fluorescence microscopy; format: functional; procedure, shortened: as §2
A549 [4] = assay: Induction of apoptosis in human A549 cells assessed as increase in DNA ladder formation incubated for 24 hrs by agarose gel electrophoresis method; format: functional, cell-based
Procedure, shortened: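 A549 cells were treated with various concentrations for 24 h. Genomic DNA was isolated by lysis, RNase A and proteinase K digestion, then ethanol precipitation. DNA was run on a 2% agarose gel to visualize ladder formation.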

A549 [5] = assay: Induction of apoptosis in human A549 cells assessed as viable cells at 5 uM incubated for 24 hrs by annexin V FITC and PI staining based flow cytometry (reference value: 95.7%); format: functional; settings: A549, 24 h, read-out: Activity
A549 [6] = assay: Induction of apoptosis in human A549 cells assessed as viable cells at 25 uM incubated for 24 hrs by annexin V FITC and PI staining based flow cytometry (reference value: 95.7%); format: functional; settings: A549, 24 h, read-out: Activity
A549 [7] = assay: Induction of apoptosis in human A549 cells assessed as viable cells at 50 uM incubated for 24 hrs by annexin V FITC and PI staining based flow cytometry (reference value: 95.7%); format: functional; settings: A549, 24 h, read-out: Activity
A549 [8] = assay: Induction of apoptosis in human A549 cells assessed as early apoptotic cells at 5 uM incubated for 24 hrs by annexin V FITC and PI staining based flow cytometry (reference value: 0.53%); format: functional
A549 [9] = assay: Induction of apoptosis in human A549 cells assessed as early apoptotic cells at 25 uM incubated for 24 hrs by annexin V FITC and PI staining based flow cytometry (reference value: 0.53%); format: functional
A549 [10] = assay: Induction of apoptosis in human A549 cells assessed as late apoptotic cells at 5 uM incubated for 24 hrs by annexin V FITC and PI staining based flow cytometry (reference value: 1.32%); format: functional
A549 [11] = assay: Induction of apoptosis in human A549 cells assessed as necrotic cells at 50 uM incubated for 24 hrs by annexin V FITC and PI staining based flow cytometry (reference value: 2.43%); format: functional
A549 [12] = assay: Induction of apoptosis in human A549 cells assessed as increase in caspase 8 activity at 100 uM incubated for 24 hrs by colorimetry relative to control; format: functional; procedure, shortened: as §3
A549 [13] = assay: Induction of apoptosis in human A549 cells assessed as increase in caspase 9 activity incubated for 24 hrs by colorimetry; format: functional, cell-based; procedure, shortened: as §3
A549 [14] = assay: Induction of apoptosis in human A549 cells assessed as downregulation of Bcl2 protein expression incubated for 24 hrs by Western blot analysis; format: functional, cell-based
Procedure, shortened: (§4)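 A549 cells were treated with various concentrations for 24 h and lysed in RIPA buffer with 1 mM PMSF. Protein (20 μg) was resolved on 8-12% SDS-PAGE and transferred to PVDF. Membranes were blocked in 5% milk and probed with primary antibodies overnight at 4 °C, then with anti-rabbit secondary. Bands were quantified by densitometry. Mean ± SD, ≥3 experiments.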

A549 [15] = assay: Induction of apoptosis in human A549 cells assessed as downregulation of Akt protein expression incubated for 24 hrs by Western blot analysis; format: functional, cell-based; procedure, shortened: as §4
A549 [16] = assay: Induction of apoptosis in human A549 cells assessed as downregulation of 5-Lox protein expression incubated for 24 hrs by Western blot analysis; format: functional, cell-based; procedure, shortened: as §4
A549 [17] = assay: Induction of apoptosis in human A549 cells assessed as downregulation of MDM2 protein expression incubated for 24 hrs by Western blot analysis; format: functional, cell-based; procedure, shortened: as §4
A549 [18] = assay: Induction of apoptosis in human A549 cells assessed as upregulation of Bax protein expression incubated for 24 hrs by Western blot analysis; format: functional, cell-based; procedure, shortened: as §4
A549 [19] = assay: Induction of apoptosis in human A549 cells assessed as upregulation of p53 protein expression incubated for 24 hrs by Western blot analysis; format: functional, cell-based; procedure, shortened: as §4
A549 [20] = assay: Induction of apoptosis in human A549 cells assessed as upregulation of p21 protein expression incubated for 24 hrs by Western blot analysis; format: functional, cell-based; procedure, shortened: as §4
A549 [21] = assay: Antimigratory activity in human A549 cells assessed as reduction in cell migration incubated for 36 hrs by transwell migration assay; format: functional, cell-based
Procedure, shortened: (§5)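 Cells were suspended at 1 × 10^4/mL in RPMI-1640 with 1% FBS and seeded in the upper chamber. For the invasion assay the upper chamber was coated with Matrigel. The lower chamber held medium with 10% FBS. Compound was given at various concentrations for 36 h. Membranes were methanol-fixed and stained with 0.1% crystal violet. Cells on the lower side were counted relative to control (100%). Mean ± SD, ≥3 experiments.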

A549 [22] = assay: Antimigratory activity in human A549 cells assessed as reduction in cell invasion incubated for 36 hrs by matrigel transwell migration assay; format: functional, cell-based; procedure, shortened: as §5
A549 [23] = assay: Induction of apoptosis in human A549 cells assessed as downregulation of Akt protein expression at 10 uM by Western blot analysis; format: functional, cell-based; settings: TDE = time-dependent effect
Procedure, shortened: as §4, with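 “exposed to 10 μM” for “treated with various concentrations”, “different times” for “24 h”, “separated” for “resolved”, “incubated” for “probed”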

IC50 (K562): 4.1 µM | IC50 (NCI-H1299): 7.61 µM
SMILES: CN1C(=O)C2(C(C#N)=C(N)Oc3cc4oc(-c5ccccc5)cc(=O)c4c(O)c32)c2cc(Br)ccc21 (stereo unspecified)
IC50 (MRC5): > 100 µM | Activity (A549 [1]): Active | Activity (A549 [2]): Dose-dependent effect | Activity (A549 [3]): Active | Activity (A549 [4]): Dose-dependent effect | viability at 5 µM (A549 [5]): 85% | viability at 25 µM (A549 [6]): 73.5% | viability at 50 µM (A549 [7]): 59.8% | Activity (A549 [8]): 6.53% | Activity (A549 [9]): 9.8% | Activity (A549 [10]): 6.73% | Activity (A549 [11]): 6.11% | fold change (FC) (A549 [12]): 2.98 | Activity (A549 [13]): Dose-dependent effect | inhibition (A549 [14]): Dose-dependent effect | inhibition (A549 [15]): Dose-dependent effect | inhibition (A549 [16]): Dose-dependent effect | inhibition (A549 [17]): Dose-dependent effect | Activity (A549 [18]): Dose-dependent effect | Activity (A549 [19]): Dose-dependent effect | Activity (A549 [20]): Dose-dependent effect | inhibition (A549 [21]): Dose-dependent effect | inhibition (A549 [22]): Dose-dependent effect | inhibition (A549 [23]): Tde
